Source: ChEMBL document CHEMBL1125495, “Inhibitors of human renin with C-termini derived from amides and esters of alpha-mercaptoalkanoic acids” (J Med Chem, 1992)
pIC50: −log10 of the molar value. Blank lines part the entries; values can stand above or below the compound they belong to.

Legend:
Renin = target: T1, Renin (Homo sapiens, UniProt P00797); assay: Inhibition of human plasma renin; type: cell-free
T1 sequence (P00797 whole entry): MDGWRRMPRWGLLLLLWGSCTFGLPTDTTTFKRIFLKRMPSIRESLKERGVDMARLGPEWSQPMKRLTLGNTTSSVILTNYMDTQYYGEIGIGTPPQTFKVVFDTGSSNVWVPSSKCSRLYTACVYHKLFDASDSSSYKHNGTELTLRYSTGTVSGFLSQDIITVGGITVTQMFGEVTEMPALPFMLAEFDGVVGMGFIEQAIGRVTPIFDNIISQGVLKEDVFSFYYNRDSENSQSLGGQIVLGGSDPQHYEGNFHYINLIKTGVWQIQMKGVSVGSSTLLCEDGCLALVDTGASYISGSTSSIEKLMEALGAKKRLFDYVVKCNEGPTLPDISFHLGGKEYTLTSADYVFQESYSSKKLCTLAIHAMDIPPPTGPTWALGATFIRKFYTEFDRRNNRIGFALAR

Rhesus monkey [1] = assay: In vivo effect on mean arterial pressure(peak deltaMAP) in sodium deficient rhesus monkeys after iv administration (dose 0.31 mg/kg).; type: functional, Cercopithecidae, Artery
In short: (§1)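 Conscious male and female rhesus monkeys (N = 2) with chronic arterial access ports for direct MAP and heart-rate monitoring, and venous catheters for dosing. Animals were kept on a low-sodium diet, given furosemide the evening before, and fasted 18 h before and during the study. Compound was given iv in 0.05% acetic acid/5% dextrose/H2O, 20 min after a vehicle control dose. Peak changes were averaged, and the hypotensive half-life was read from time plots.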

Renin (Homo sapiens) [2] = target: T2, Renin (Homo sapiens) (UniProt P00797); settings: Cercopithecidae; Plasma; at 0.63 mg/kg
T2 sequence (whole entry): T1 sequence (P00797 whole entry)

Rhesus monkey [3] = assay: Half life of hypotensive effect in sodium deficient rhesus monkeys after iv administration (dose 0.31 mg/kg).; type: functional, organism-based; design: dose 0.31 mg/kg; settings: Cercopithecidae; in short: as §1
Rhesus monkey [4] = assay: In vivo effect on heart rate(peak deltaHR) in sodium deficient rhesus monkeys after iv administration (dose 0.31 mg/kg).; type: functional, Cercopithecidae; in short: as §1
Renin (Homo sapiens) [5] = target: T2, Renin (Homo sapiens); assay: In vivo inhibition of plasma renin activity in sodium deficient rhesus monkeys after iv administration (dose 0.1 mg/kg, determined at peak deltaMAP).; type: functional, organism-based; design: dose 0.1 mg/kg; settings: Cercopithecidae, target entry is the homologue from another species, at 0.1 mg/kg
In short: (§2)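 Sodium-deficient rhesus monkeys (N = 2) were kept on a low-sodium diet, given furosemide the evening before, and fasted 18 h. Compound was given iv through a venous catheter in 0.05% acetic acid/5% dextrose/H2O, 20 min after vehicle. Blood was drawn periodically via an arterial access port for plasma renin activity. Percent inhibition was taken at peak ΔMAP.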

Rhesus monkey [6] = assay: In vivo effect on mean arterial pressure(peak deltaMAP) in sodium deficient rhesus monkeys after iv administration (dose 0.1 mg/kg).; type: functional, Cercopithecidae, Artery; in short: as §1
Rhesus monkey [7] = assay: Half life of hypotensive effect in sodium deficient rhesus monkeys after iv administration (dose 0.1 mg/kg).; type: functional, organism-based; design: dose 0.1 mg/kg; settings: Cercopithecidae; in short: as §1
Rhesus monkey [8] = assay: In vivo effect on heart rate(peak deltaHR) in sodium deficient rhesus monkeys after iv administration (dose 0.1 mg/kg).; type: functional, Cercopithecidae; in short: as §1
Renin (Homo sapiens) [9] = target: T2, Renin (Homo sapiens); assay: In vivo inhibition of plasma renin activity in sodium deficient rhesus monkeys after iv administration (dose 0.34 mg/kg, determined at peak deltaMAP).; type: functional, organism-based; design: dose 0.34 mg/kg; settings: Cercopithecidae, target entry is the homologue from another species, at 0.34 mg/kg
Rhesus monkey [10] = assay: In vivo effect on heart rate(peak deltaHR) in sodium deficient rhesus monkeys after iv administration (dose 0.34 mg/kg).; type: functional, Cercopithecidae
Rhesus monkey [11] = assay: Half life of hypotensive effect in sodium deficient rhesus monkeys after iv administration (dose 0.34 mg/kg).; type: functional, organism-based; design: dose 0.34 mg/kg; settings: Cercopithecidae
Rhesus monkey [12] = assay: In vivo effect on mean arterial pressure(peak deltaMAP) in sodium deficient rhesus monkeys after iv administration (dose 0.34 mg/kg).; type: functional, Cercopithecidae, Artery
Rhesus monkey [13] = assay: Half life of hypotensive effect in sodium deficient rhesus monkeys after iv administration (dose 0.63 mg/kg).; type: functional, organism-based; design: dose 0.63 mg/kg; settings: Cercopithecidae; in short: as §1
Rhesus monkey [14] = assay: In vivo effect on heart rate(peak deltaHR) in sodium deficient rhesus monkeys after iv administration (dose 0.63 mg/kg).; type: functional, Cercopithecidae; in short: as §1
Renin (Homo sapiens) [15] = target: T2, Renin (Homo sapiens); assay: In vivo inhibition of plasma renin activity in sodium deficient rhesus monkeys after iv administration (dose 0.63 mg/kg, determined at peak deltaMAP).; type: functional, organism-based; design: dose 0.63 mg/kg; settings: Cercopithecidae; target entry is the homologue from another species; at 0.63 mg/kg; in short: as §2
Rhesus monkey [16] = assay: In vivo effect on mean arterial pressure(peak deltaMAP) in sodium deficient rhesus monkeys after iv administration (dose 0.63 mg/kg).; type: functional, Cercopithecidae, Artery; in short: as §1

inhibition (Renin (Homo sapiens) [2]): 86%
SMILES: CN1CCN(C(=O)CSC[C@H](O)[C@H](CC2CCCCC2)NC(=O)[C@H](Cc2c[nH]cn2)NC(=O)[C@H](Cc2ccccc2)NC(=O)OC(C)(C)C)CC1
Peak deltaMAP (Rhesus monkey [1]): -25 mmHg | T1/2 (Rhesus monkey [3]): < 10 min | Peak deltaHR (Rhesus monkey [4]): 4 beats min-1

inhibition (Renin (Homo sapiens) [5]): 88%
SMILES: CC(C)(C)OC(=O)N[C@@H](Cc1ccccc1)C(=O)N[C@@H](Cc1c[nH]cn1)C(=O)N[C@@H](CC1CCCCC1)[C@@H](O)CS(=O)(=O)CC(=O)NCCN1CCOCC1
Peak deltaMAP (Rhesus monkey [6]): -15 mmHg | T1/2 (Rhesus monkey [7]): < 10 min | Peak deltaHR (Rhesus monkey [8]): -18 beats min-1

inhibition (Renin (Homo sapiens) [9]): 95%
SMILES: CC(C)(C)OC(=O)N[C@@H](Cc1ccccc1)C(=O)N[C@@H](Cc1c[nH]cn1)C(=O)N[C@@H](CC1CCCCC1)[C@@H](O)CSc1nnnn1CCc1ccncc1
Peak deltaHR (Rhesus monkey [10]): 1 beats min-1 | T1/2 (Rhesus monkey [11]): < 10 min | Peak deltaMAP (Rhesus monkey [12]): -22 mmHg

inhibition (Renin (Homo sapiens) [15]): 87%
SMILES: CCOC(=O)CSC[C@H](O)[C@H](CC1CCCCC1)NC(=O)[C@H](Cc1c[nH]cn1)NC(=O)[C@H](Cc1ccccc1)NC(=O)OC(C)(C)C
T1/2 (Rhesus monkey [13]): < 10 min | Peak deltaHR (Rhesus monkey [14]): -23 beats min-1 | Peak deltaMAP (Rhesus monkey [16]): -15 mmHg

pIC50 (Renin): 7.70
SMILES: CN1CCN(C(=O)CS(=O)(=O)C[C@H](O)[C@H](CC2CCCCC2)NC(=O)[C@H](Cc2c[nH]cn2)NC(=O)[C@H](Cc2ccccc2)NC(=O)OC(C)(C)C)CC1

The next lines start with the compound.

SMILES: CC(C)(C)OC(=O)N[C@@H](Cc1ccccc1)C(=O)N[C@@H](Cc1cnc[nH]1)C(=O)N[C@@H](CC1CCCCC1)[C@@H](O)CSCC(=O)NCCN1CCOCC1
pIC50 (Renin): 7.40

SMILES: CC(C)(C)OC(=O)N[C@@H](Cc1ccccc1)C(=O)N[C@@H](Cc1cnc[nH]1)C(=O)N[C@@H](CC1CCCCC1)[C@@H](O)CSCC(=O)NCc1ccncc1
pIC50 (Renin): 7.04

SMILES: CC(C)(C)OC(=O)N[C@@H](Cc1ccccc1)C(=O)N[C@@H](Cc1c[nH]cn1)C(=O)N[C@@H](CC1CCCCC1)[C@@H](O)CS(=O)(=O)CC(=O)NC1C[N+]2([O-])CCC1CC2 (stereo partly specified)
pIC50 (Renin): 8.38

SMILES: CC(C)CC(SC[C@H](O)[C@H](CC1CCCCC1)NC(=O)[C@H](Cc1cnc[nH]1)NC(=O)[C@H](Cc1ccccc1)NC(=O)OC(C)(C)C)C(=O)NCCN1CCOCC1 (stereo partly specified)
pIC50 (Renin): 7.14
